{
  "source": "ChEMBL document CHEMBL4627365",
  "about": "“Dithiocarbamate prodrugs activated by prostate specific antigen to target prostate cancer” (Bioorg Med Chem Lett, 2020)",
  "key": {"[1]": {"experiment": "Cytotoxicity against human prostate epithelial cells assessed as reduction in cell viability after 24 hrs by resazurin dye based assay"}, "Prostatic carcinoma cell": {"tested_on": "Prostatic carcinoma cell", "experiment": "Antiproliferative activity against human prostate cancer cells assessed as reduction in cell viability after 24 hrs by resazurin dye based assay", "format": "functional", "outline": "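LNCaP (PSA-expressing) and PC3 (PSA-non-expressing) cells were co-treated with prodrug plus 1 μM CuSO4. Proliferation was read by resazurin assay at 24 h, and IC50 was derived.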"}, "[2]": {"target": "T1, Prostate-specific antigen (Homo sapiens, UniProt P07288)", "T1 sequence (P07288 whole entry)": "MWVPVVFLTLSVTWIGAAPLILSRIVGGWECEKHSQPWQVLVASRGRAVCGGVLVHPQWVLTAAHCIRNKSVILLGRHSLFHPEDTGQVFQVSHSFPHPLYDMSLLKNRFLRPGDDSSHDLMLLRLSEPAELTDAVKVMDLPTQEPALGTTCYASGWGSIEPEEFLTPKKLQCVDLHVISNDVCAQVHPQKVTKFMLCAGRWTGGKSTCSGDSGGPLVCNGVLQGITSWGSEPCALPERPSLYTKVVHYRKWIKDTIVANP", "experiment": "Prodrug activation assessed as PSA-mediated (unknown origin) Cu(diethyldithiocarbamate)2 complex formation in presence of CuSO4 by LC-MS analysis", "format": "ADME", "outline": "(§1)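 Prodrug was incubated with 20 μg/mL PSA enzyme and sampled from 5 min to 48 h. Samples were analysed by HPLC at 254 nm, and products were assigned by mass spectrometry (m/z).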"}, "[3]": {"target": "T1, Prostate-specific antigen", "experiment": "Prodrug activation assessed as PSA-mediated (unknown origin) [4-[[(2S)-2-[[(2R)-2-amino-3-hydroxy-propanoyl]amino]-4-methyl-pentanoyl]amino]phenyl]methyl N,N-diethylcarbamodithioate metabolite formation in presence of CuSO4 by LC-MS analysis", "format": "ADME", "outline": "as §1"}, "[4]": {"target": "T1, Prostate-specific antigen", "experiment": "Prodrug activation assessed as PSA-mediated (unknown origin) compound cleavage measured up to 8 hrs by HPLC analysis", "outline": "(§2)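 Prodrug incubated with 20 μg/mL PSA enzyme; samples taken at 5 min, 1 h, 2 h, 4 h, 8 h, 24 h and 48 h. Monitored by HPLC at 254 nm as percent prodrug remaining. Cleavage product identity confirmed by mass spectrometry.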"}, "[5]": {"target": "T1, Prostate-specific antigen", "experiment": "Prodrug activation assessed as PSA-mediated (unknown origin) Cu(diethyldithiocarbamate)2 complex formation in presence of leucine aminopeptidase and CuSO4 after 14.5 mins by LC-MS analysis", "format": "ADME"}, "[6]": {"experiment": "Prodrug activation in human PC3 cell lysate assessed as peptide cleavage measured up to 4 hrs by HPLC analysis", "format": "subcellular", "details": "pc-3, 4 h", "outline": "(§3)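 Prodrug incubated with LNCaP or PC3 cell lysate. Cleavage followed over time by HPLC, with caffeine as reference, for up to 48 h.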"}, "[7]": {"target": "T1, Prostate-specific antigen", "experiment": "Prodrug activation assessed as PSA-mediated (unknown origin) diethyldithiocarbamate formation in presence of leucine aminopeptidase by LC-MS analysis", "format": "ADME"}, "[8]": {"target": "T1, Prostate-specific antigen", "experiment": "Prodrug activation in human LNCAP cell lysates assessed as PSA-mediated peptide cleavage measured up to 4 hrs by HPLC analysis", "format": "subcellular, Lysate", "outline": "as §3"}, "[9]": {"target": "T1, Prostate-specific antigen", "experiment": "Prodrug activation assessed as PSA-mediated (unknown origin) 4-((R)-2-((R)-2-amino-3-hydroxypropanamido)-4-methylpentanamido)benzyl diethyl-carbamodithioate metabolite formation by HPLC analysis", "format": "ADME", "outline": "as §2"}, "[10]": {"target": "T2, Prostate-specific antigen (PSA) (Homo sapiens, UniProt P07288)", "T2 sequence (P07288 whole entry)": "T1 sequence (P07288 whole entry)", "experiment": "Stability assessed as PSA-mediated (unknown origin) compound cleavage by measuring parent compound remaining after 48 hrs by HPLC analysis", "format": "ADME", "details": "prostate-specific antigen (PSA) enzyme, read-out: Stability", "outline": "as §2"}, "[11]": {"target": "T1, Prostate-specific antigen", "experiment": "Prodrug activation assessed as PSA-mediated (unknown origin) Leu-PAB-DT metabolite formation measured up to 48 hrs by HPLC analysis", "format": "ADME", "outline": "as §2"}, "[12]": {"experiment": "Prodrug activation in human PC3 cell lysate assessed as peptide cleavage measured up to 48 hrs by HPLC analysis", "format": "subcellular", "details": "pc-3, 48 h", "outline": "as §3"}},
  "note": "pIC50: −log10 of the molar value. Residues, ends and D or L forms follow the SMILES beside them. *: point of attachment. X1 = CCN(CC)C(=S)SCc1ccc(N*)cc1",
  "data": [
    {"smiles": "CCN(CC)C(=S)SCc1ccc(NC(=O)CC[C@H](N)C(=O)O)cc1", "values": [
      {"measurement": "pIC50", "setting": "[1]", "value": 4.82},
      {"measurement": "pIC50", "setting": "Prostatic carcinoma cell", "value": 6.10}
    ]},
    {"smiles": "CCN(CC)C(=S)SCc1ccc(NC(=O)[C@H](CC(C)C)NC(=O)[C@H](CO)NC(=O)[C@H](Cc2ccc(O)cc2)NC(=O)[C@H](Cc2ccc(O)cc2)NC(=O)[C@H](CO)NC(=O)[C@H](CO)NC(=O)[C@H](CCCNC(=N)N)NC(=O)[C@H](N)CO)cc1", "values": [
      {"measurement": "Drug metabolism", "setting": "[2]", "value": "Metabolite_Notdetected"},
      {"measurement": "Drug metabolism", "setting": "[3]", "value": "Metabolite_Detected"}
    ]},
    {"smiles": "CCN(CC)C(=S)SCc1ccc(NC(=O)[C@H](CC(C)C)NC(=O)[C@H](CCC(N)=O)NC(=O)[C@H](CC(C)C)NC(=O)[C@H](CCCCN)NC(=O)[C@H](CO)NC(=O)[C@H](CO)NC(=O)[C@H](Cc2c[nH]cn2)NC(C)=O)cc1", "note": "(Ac-HSSKLQL-X1)", "values": [
      {"measurement": "Drug metabolism", "setting": "[4]", "value": 100, "unit": "%"},
      {"measurement": "Drug metabolism", "setting": "[5]", "value": "Metabolite_Detected"},
      {"measurement": "Drug metabolism", "setting": "[6]", "value": "> 50", "unit": "%"},
      {"measurement": "Drug metabolism", "setting": "[7]", "value": "Metabolite_Notdetected"},
      {"measurement": "Drug metabolism", "setting": "[8]", "value": 100, "unit": "%"},
      {"measurement": "Drug metabolism", "setting": "[9]", "value": "Metabolite_Detected"}
    ]},
    {"smiles": "CCN(CC)C(=S)SCc1ccc(NC(=O)[C@H](CC(C)C)NC(=O)[C@H](CO)NC(=O)[C@H](Cc2ccc(O)cc2)NC(=O)[C@H](Cc2ccc(O)cc2)NC(=O)[C@H](CO)NC(=O)[C@H](CO)NC(=O)[C@@H](N)CCCNC(=N)N)cc1", "note": "(H-RSSYYSL-X1)", "values": [
      {"measurement": "remaining at 48 h", "setting": "[10]", "value": 30, "unit": "%"},
      {"measurement": "Drug metabolism", "setting": "[11]", "value": "Metabolite_Detected"},
      {"measurement": "Drug metabolism", "setting": "[5]", "value": "Metabolite_Detected"},
      {"measurement": "Drug metabolism", "setting": "[7]", "value": "Metabolite_Notdetected"},
      {"measurement": "Drug metabolism", "setting": "[8]", "value": 100, "unit": "%"},
      {"measurement": "Drug metabolism", "setting": "[12]", "value": "Metabolite_Notdetected"}
    ]}
  ]
}
